Screens: PubChem, Johns Hopkins Ion Channel Center
Most compounds without a hit are left out; they make up all but 2.3% or so of the library.
TRPC4 PAM – positive allosteric modulators of TRPC4, primary screen, cell-based, mouse TRPC4beta, HEK293 mu-opioid, Fluo-4 calcium. 310,000 compounds, 0.42% hits. B-score at 10 µM. DAMGO EC20, Fluo-4 Ca2+ flux; active compounds read high. AID 2227, 2009. Short transient receptor potential channel 4 (Mus musculus), Q9QUQ5;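 active = B-score of calcium response area above 5 SD of library B-scores, with initial fluorescence ratio within 5 SD of library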
TRPC4 act – activators of mouse TRPC4 channel, primary screen, Fluo4 calcium, HEK293 TRPC4beta/mu-opioid cells. 310,000 compounds, 0.49% hits. Fluo4 calcium fluorescence; active compounds read high. B-score at 10 µM. Short transient receptor potential channel 4 (Mus musculus), Q9QUQ5;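 active = B-score above 5 SD of library B-scores, and initial fluorescence ratio not above library mean plus 5 SD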;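 note: positive B-score marks a calcium rise read as TRPC4 activation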
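Assay system: HEK293 cells stably co-expressing mouse TRPC4beta and mu-opioid receptor / Timing: Fluo4 dye loading 45 min at room temperature, 110 s recording / Signal: Fluo4 calcium-sensitive dye fluorescence, kinetic, 1 Hz baseline / Read-out: integrated baseline-normalised fluorescence ratio, converted to per-well B score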
TRPC6 act – mouse TRPC6 channel activators, primary screen, cell-based, HEK293, membrane potential dye; HEK293-TRPC6 membrane potential dye fluorescence; active compounds read high; B-score at 10 µM; 310,000 compounds, 0.13% hits;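 active = B-score of the integrated fluorescence ratio above library mean plus 3 SD, and starting fluorescence ratio within library mean plus 5 SD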;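 note: higher score means more depolarization so channel activation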
Target sequence (Q61143 whole entry, looked up): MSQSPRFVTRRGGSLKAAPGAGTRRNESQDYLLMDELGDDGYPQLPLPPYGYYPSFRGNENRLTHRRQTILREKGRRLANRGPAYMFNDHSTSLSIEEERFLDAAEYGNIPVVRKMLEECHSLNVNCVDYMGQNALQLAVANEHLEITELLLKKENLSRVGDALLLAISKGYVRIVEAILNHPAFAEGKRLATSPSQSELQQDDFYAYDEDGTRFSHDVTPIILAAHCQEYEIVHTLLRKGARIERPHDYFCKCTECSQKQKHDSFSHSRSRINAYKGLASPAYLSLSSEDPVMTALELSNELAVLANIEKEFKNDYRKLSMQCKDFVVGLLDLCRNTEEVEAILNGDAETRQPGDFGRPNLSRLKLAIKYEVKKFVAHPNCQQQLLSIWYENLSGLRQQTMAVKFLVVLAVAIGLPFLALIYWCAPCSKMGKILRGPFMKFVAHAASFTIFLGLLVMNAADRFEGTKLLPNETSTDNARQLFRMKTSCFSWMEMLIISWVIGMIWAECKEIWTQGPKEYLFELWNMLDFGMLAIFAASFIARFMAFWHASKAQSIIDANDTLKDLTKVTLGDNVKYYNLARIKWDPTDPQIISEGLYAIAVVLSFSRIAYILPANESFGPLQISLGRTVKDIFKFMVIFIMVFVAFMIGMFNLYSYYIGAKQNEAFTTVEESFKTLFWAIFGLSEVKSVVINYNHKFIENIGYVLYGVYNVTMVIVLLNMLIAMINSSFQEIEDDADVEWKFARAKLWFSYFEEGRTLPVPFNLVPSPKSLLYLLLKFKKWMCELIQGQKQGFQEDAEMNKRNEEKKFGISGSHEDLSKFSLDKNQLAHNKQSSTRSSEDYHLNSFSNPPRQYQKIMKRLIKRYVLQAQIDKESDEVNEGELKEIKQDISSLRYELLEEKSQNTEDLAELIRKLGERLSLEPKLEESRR
TRPC6 inhibitor – mouse TRPC6 channel inhibitors, primary screen, cell-based, HEK293, membrane potential dye | Short transient receptor potential channel 6 (Mus musculus), Q61143 | AID 2553, 2010 | ACh-evoked depolarization; active compounds read low | 310,000 compounds, 1.1% hits | B-score at 10 µM;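 active = B-score under library mean minus 3 SD, initial fluorescence not abnormally high, positive integrated signal ratio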;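 note: B-score derived from integrated fluorescence ratio over the kinetic read; more negative B-score means stronger inhibition of depolarization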
TRPC4 block – inhibitors of mouse TRPC4 channel, primary screen, Fluo4 calcium, HEK293 TRPC4beta/mu-opioid cells; 300,000 compounds, 0.39% hits; B-score at 10 µM; DAMGO-evoked Fluo4 calcium flux; active compounds read low; Short transient receptor potential channel 4 (Mus musculus), Q9QUQ5; AID 2247, 2010;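 active = B-score over 3 SD under the library average, no early fluorescence shift, positive overall ratio signal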
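Signal: kinetic Fluo4 fluorescence imaging of calcium influx. Material: stable TRPC4beta/mu-opioid receptor HEK293 cells. Probe or stimulus: DAMGO in two steps, submaximal then maximal.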
TRPC4 sel inh 2 – mouse TRPC4 off-target activity of TRPC6 inhibitors, second screen. shares compounds with TRPC6 inhibitor. HEK293 TRPC4/MOR, membrane potential dye fluorescence; channel activated by saturating DAMGO dose. inhibition, % at 10 µM. 920 compounds, 42% hits. AID 2776;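 active = compounds whose fluorescence signal differed from control wells by over 3 SD, either direction, in both duplicate plates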
TRPC4 spec – mouse TRPC4 modulation by TRPC6 hits, confirmation, selectivity assay for TRPC6 inhibitor project, cell-based, HEK293 TRPC4/mu-opioid, membrane potential dye. shares compounds with TRPC6 inhibitor. membrane potential fluorescence. activity change, negative = inhibition, % at 10 µM. 920 compounds, 61% hits. AID 2777, 2010;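 active = rise or fall in signal beyond 3 SD of buffer-only wells in both replicate plates, either sign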;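 note: integrated kinetic ratio of fluorescence range over baseline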
HEK293 MPD ctr 2-1 – nonspecific membrane potential effects, parental HEK293, confirmation, counter-screen for TRPC6 inhibitor project, cell-based, second counter screen. parental HEK293 membrane potential dye fluorescence; maximal acetylcholine challenge after compound addition. 920 compounds, 31% hits. AID 2779, 2010. shares compounds with TRPC6 inhibitor. signal change vs control, % at 10 µM;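 active = membrane potential signal moving either way by over 3 SD of the maximum-effect control, in both duplicate plates, meaning non-specific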
HEK293 MPD ctr-1 – membrane potential modulation in parental HEK293, confirmation, counter-screen for TRPC6 inhibitor project, cell-based | membrane potential signal change, % at 10 µM | shares compounds with TRPC6 inhibitor | parental HEK293 membrane potential dye fluorescence | 920 compounds, 60% hits | AID 2780, 2010;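 active = membrane potential signal shifting up or down by more than 3 SD of buffer-only wells, on both duplicate plates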
HEK293 MPD ctr-2 – parental HEK293 membrane potential modulation, confirmation, counter-screen for TRPC6 modulator project, cell-based; 2,400 compounds, 51% hits; shares compounds with TRPC6 inhibitor; AID 488924, 2010; membrane potential dye fluorescence; membrane potential signal change, % at 10 µM;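 active = membrane potential signal moves up or down beyond 5 SD from buffer-only wells, on both duplicate plates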
HEK293 MPD ctr 2-2 – parental HEK293 nonspecific activity of TRPC6 modulators, second screen; inhibition, % at 10 µM; AID 488926; 2,400 compounds, 14% hits; shares compounds with TRPC6 inhibitor; membrane potential dye fluorescence; after compound, maximal acetylcholine stimulation;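 active = membrane potential signal drops by more than 5 SD from the mean control signal, in both duplicate plates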
TRPC4/MOR mod – TRPC4 modulation by TRPC6 hit compounds, confirmation, selectivity assay for TRPC6 modulator project, cell-based, HEK293 TRPC4/mu-opioid, membrane potential dye, mouse; AID 488927, 2010; shares compounds with TRPC6 inhibitor; 2,400 compounds, 69% hits; percent change from control (negative = decrease, positive = increase), % at 10 µM; membrane potential fluorescence;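 active = membrane potential signal moved up or down beyond 5 SD of buffer control wells, in both duplicate plates, actives on both sides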
TRPC4 ctr inh 2 – second check of whether TRPC6 modulators also affect mouse TRPC4; 2,400 compounds, 55% hits; inhibition, % at 10 µM; AID 488928; shares compounds with TRPC6 inhibitor; HEK293 TRPC4/mu-opioid, membrane potential dye fluorescence; stimulated with maximal-effect DAMGO;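 active = drop in membrane potential signal beyond 5 SD of the control wells in both duplicate plates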;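 note: TRPC4 counter screen for TRPC6 hits run under conditions tuned for TRPC6 not TRPC4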
TRPC6 block conf – mouse TRPC6 channel inhibitors, confirmation, HEK293 cells, membrane potential dye, duplicate; shares compounds with TRPC6 inhibitor; ACh-evoked depolarization; inhibition, % at 10 µM; 3,300 compounds, 43% hits; AID 488960, 2010;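 active = fluorescence ratio falls more than 5 SD below the full-stimulation control mean, in both duplicate runs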;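 note: integrated fluorescence ratio of peak minus minimum over baseline after agonist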
TRPC6 act conf – mouse TRPC6 channel activators, confirmation, HEK293 cells, membrane potential dye, duplicate. shares compounds with TRPC6 inhibitor. HEK293-TRPC6 membrane potential dye fluorescence, FDSS. activation, % at 10 µM. 2,800 compounds, 11% hits. AID 488961, 2010;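 active = ratio signal rise beyond 5 SD above unstimulated control wells' mean, seen in both duplicate runs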
A number is an active result; n = inactive; x = no result shown.

SMILES | TRPC4 PAM | TRPC4 act | TRPC6 act | TRPC6 inhibitor | TRPC4 block | HEK293 MPD ctr-2 | HEK293 MPD ctr 2-2 | TRPC4/MOR mod | TRPC4 ctr inh 2 | TRPC6 block conf | TRPC6 act conf | others
Cc1ccc(-c2nn(-c3ccccc3)cc2CNCc2ccccc2)cc1 | n | n | n | n | n | x | x | x | x | x | x
CN(C)C(=O)c1c2c(nc3ccccc13)-c1ccccc1CC2 | n | n | n | -5.7 | n | n | n | n | n | n | n
COc1ccc2c(c1)c(C(=O)CN1CCN(Cc3ccccc3)CC1)c(C)n2C | n | n | n | -5.34 | n | n | n | -14.5% | 59.5% | n | n
CCc1cc(C(c2ccc(OC)c(OC)c2)N2CCOCC2)c(NC(=O)c2ccccc2)s1 (centres undefined) | n | n | n | n | n | x | x | x | x | x | x
CCOc1cc(CNCCSc2nnnn2C)cc(Br)c1OCc1ccc(F)cc1 | n | n | n | n | n | x | x | x | x | x | x
Cc1onc(-c2c(Cl)cccc2Cl)c1C(O)c1ccccc1 (centres undefined) | n | n | n | n | n | x | x | x | x | x | x
N#C/C(=C\c1c(N2CCCCC2)nc2ccccn2c1=O)S(=O)(=O)c1ccccc1 | n | n | n | -5.3 | n | n | n | -14% | 48% | n | n
c1ccc(C[C@H]2CNCCN2CC2CCCCC2)cc1 | n | n | n | n | n | x | x | x | x | x | x
O=C(c1cccc(-n2cccc2)c1)N1CCN(S(=O)(=O)c2ccccc2)CC1 | n | n | n | -7.03 | n | x | x | x | x | 66.1% | n | TRPC4 sel inh 2=n;TRPC4 spec=n;HEK293 MPD ctr 2-1=n;HEK293 MPD ctr-1=n
COCC(C)NS(=O)(=O)c1ccc(C(=O)NC(Cc2ccccc2)c2ccccc2)cc1 (centres undefined) | n | n | n | n | n | x | x | x | x | x | x
CS(=O)(=O)Nc1cccc(-c2cnc3ccccc3n2)c1 | n | n | n | n | n | x | x | x | x | x | x
COc1cc(/C=C2\SC(=S)N(NS(=O)(=O)c3ccc(C)cc3)C2=O)ccc1O | n | n | 23 | n | n | 614% | n | 90% | 29% | n | 110%
O=C(CSc1nccc(=O)[nH]1)NCc1ccco1 | n | n | n | n | n | x | x | x | x | x | x
CC(=O)/C(C(=N)N1CCN(Cc2ccccc2)CC1)=C(\C)O | n | n | n | n | n | x | x | x | x | x | x
CN(C)CCCN(C(=O)c1ccc(S(=O)(=O)N2CCCCCC2)cc1)c1nc2c(F)cc(F)cc2s1 | n | 157 | n | -5.19 | n | n | n | 20.0% | 103.0% | n | n
Cc1ccc(NC(=O)N2CCc3ccccc3C2)c(C)c1 | n | n | n | n | n | x | x | x | x | x | x
COc1ccc(Br)c(C(=O)NCC2CCCCC2)c1 | n | n | n | -5.2 | n | n | n | 44% | 54% | n | x
CCOc1cc(C(=O)OC(C)C(=O)Nc2ccc(NC(C)=O)cc2)ccc1OCC(=O)N1CCCCC1 (centres undefined) | n | n | n | n | n | x | x | x | x | x | x
O=C(CN(C(=O)c1csnn1)c1ccc(F)cc1)NCc1ccc2c(c1)OCO2 | n | n | n | n | n | x | x | x | x | x | x
CC(C)Oc1cccc(C(=O)NC(=S)Nc2ccc(N3CCN(C)CC3)cc2)c1 | 16 | n | n | -6.3 | n | n | n | n | 61.5% | 42.5% | n
O=C(Nc1scc(-c2ccc(Br)cc2)c1C(=O)O)c1ccccc1F | n | n | n | -5.3 | n | n | n | n | 40% | 54% | n
Cc1cc(C)c2nc(N(CCN(C)C)C(=O)c3ccc(S(=O)(=O)N(C)CC4CCCO4)cc3)sc2c1 (centres undefined) | n | n | n | n | n | x | x | x | x | x | x
Cn1c(=N)n(CC(=O)c2ccc(Br)cc2)c2ccccc21 | n | n | n | n | n | x | x | x | x | x | x
CCOC(=O)C1CCN(Cc2cnc(Oc3ccc(C(C)(C)C)cc3)s2)CC1 | n | n | 11.8 | -6.51 | n | n | n | 8.5% | n | 51.5% | 83.0%
CCOC(=O)CNC(=O)Cn1cnc2c(nnn2-c2ccc(OC)cc2)c1=O | n | n | n | -9.52 | n | x | x | x | x | n | n | TRPC4 sel inh 2=n;TRPC4 spec=n;HEK293 MPD ctr 2-1=n;HEK293 MPD ctr-1=n
CCc1nn2c(=O)cc(COc3ccc(/C=C4\C(=N)N5N=C(C)SC5=NC4=O)cc3)nc2s1 | n | n | 13 | n | n | 228% | n | 40% | n | n | 88%
CCOc1ccc(NC(=O)CNC(=O)c2cccs2)cc1 | n | n | n | n | n | x | x | x | x | x | x
